Key:
CCRF-CEM [1] = experiment: Growth inhibition of human CCRF-CEM cells at 10 uM after 48 hrs by sulforhodamine B assay relative to control; assay type: functional; details: read-out: GI
Summary of the method: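 NCI-60 primary screen at a single dose of 10 µM with 48 h continuous exposure. Growth or viability read by sulforhodamine B protein staining and expressed as percent growth inhibition versus untreated cells.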

[2] = Growth inhibition of human OVCAR5 cells after 48 hrs by coulter counting analysis; assay type: functional; details: OVCAR-5, 48 h
Summary of the method: (§1)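 Five-dose NCI-60 follow-up, 0.01–100 µM, made from DMSO stock in buffered saline (final DMSO <1%), in duplicate wells. Cells in RPMI 1640 with 10% FBS at 6×10^4 cells/ml, 37 °C, 5% CO2, 48 h. Cells diluted tenfold in saline, Coulter-counted and corrected for dilution. GI50, TGI and LC50 taken from log concentration–percent growth curves.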

[3] = Growth inhibition of human OVCAR8 cells after 48 hrs by coulter counting analysis; assay type: functional; details: OVCAR-8, 48 h; summary of the method: as §1
[4] = Growth inhibition of human NCI-ADR-RES cells after 48 hrs by coulter counting analysis; assay type: functional; summary of the method: as §1
786-0 = experiment: Growth inhibition of human 786-0 cells after 48 hrs by coulter counting analysis; assay type: functional; details: 786-0, 48 h
Summary of the method: (§2)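 NCI five-dose screen at 0.01-100 µM, diluted from DMSO stocks in buffered saline (final DMSO <1%). Cells at 6×10^4 cells/ml in RPMI 1640 with 10% FBS, in duplicate wells, at 37 °C under 5% CO2 for 48 h. Cells diluted tenfold in saline and Coulter-counted. GI50, TGI and LC50 taken from log concentration-growth inhibition curves.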

A498 = experiment: Growth inhibition of human A498 cells after 48 hrs by coulter counting analysis; assay type: functional; details: A498, 48 h; summary of the method: as §2
[5] = Growth inhibition of human RXF393 cells after 48 hrs by coulter counting analysis; assay type: functional; details: RXF 393, 48 h; summary of the method: as §1
SN12C = experiment: Growth inhibition of human SN12C cells after 48 hrs by coulter counting analysis; assay type: functional; summary of the method: as §1
DU-145 = experiment: Growth inhibition of human DU145 cells after 48 hrs by coulter counting analysis; assay type: functional; details: DU-145, 48 h; summary of the method: as §2
MDA-MB-231 = experiment: Growth inhibition of human MDA-MB-231 cells after 48 hrs by coulter counting analysis; assay type: functional; details: MDA-MB-231, 48 h; summary of the method: as §2
[6] = molecular target: Glycogen synthase kinase-3 beta (Homo sapiens) (UniProt P49841); experiment: Inhibition of GSK-3beta (unknown origin) at 20 uM after 30 mins by scintillation counting analysis relative to control
Chain of Glycogen synthase kinase-3 beta (Homo sapiens) (P49841 whole entry, looked up): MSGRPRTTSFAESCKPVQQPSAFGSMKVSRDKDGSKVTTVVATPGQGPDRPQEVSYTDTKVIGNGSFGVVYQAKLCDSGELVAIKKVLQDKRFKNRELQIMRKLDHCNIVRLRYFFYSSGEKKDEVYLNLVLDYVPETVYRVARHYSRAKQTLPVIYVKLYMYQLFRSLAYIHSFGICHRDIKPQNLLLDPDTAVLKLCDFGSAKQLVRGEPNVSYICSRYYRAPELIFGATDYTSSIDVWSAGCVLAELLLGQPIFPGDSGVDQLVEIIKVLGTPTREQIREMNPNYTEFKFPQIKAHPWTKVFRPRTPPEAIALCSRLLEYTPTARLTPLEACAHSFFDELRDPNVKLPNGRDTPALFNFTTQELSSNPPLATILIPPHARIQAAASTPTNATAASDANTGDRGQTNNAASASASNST
Summary of the method: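 Recombinant kinases, cloned, expressed and purified in-house. Radiometric ³³P-ATP assay with kinase at ~10-50 nM final and 1-5 µg peptide or protein substrate. Compound at 20 µM final, in duplicate. Reaction started by adding ATP, run 30 min at ambient temperature, then spotted on P81 phosphocellulose. Plates washed in 1% phosphoric acid and counted by scintillation. No-substrate blank subtracted. Result is mean % activity change versus DMSO control.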

[7] = Growth inhibition of human UO31 cells at 10 uM after 48 hrs by sulforhodamine B assay relative to control; assay type: functional; details: UO-31, 48 h, read-out: GI
Summary of the method: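 NCI-60 primary single-dose screen at 10 µM with continuous 48 h exposure. Cell viability/growth read by sulforhodamine B protein staining. Reported as percent growth inhibition relative to untreated cells.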

MDA-MB-468 = experiment: Growth inhibition of human MDA-MB-468 cells at 10 uM after 48 hrs by sulforhodamine B assay relative to control; assay type: functional; details: MDA-MB-468, 48 h, read-out: GI
Summary of the method: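 NCI-60 primary screen at a single 10 µM dose. Continuous 48 h exposure, with growth or viability estimated by sulforhodamine B protein staining. Reported as percent growth inhibition of treated cells relative to untreated growth.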

CCRF-CEM [8] = experiment: Growth inhibition of human CCRF-CEM cells after 48 hrs by coulter counting analysis; assay type: functional; summary of the method: as §2
HL-60(TB) = experiment: Growth inhibition of human HL-60(TB) cells after 48 hrs by coulter counting analysis; assay type: functional; details: HL-60, 48 h
Summary of the method: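 Five-dose screen (0.01-100 µM, DMSO-solubilized, under 1% DMSO final), cells in RPMI 1640 + 10% FBS at 6×10^4 cells/ml, duplicate wells, 37 °C, 5% CO2, 48 h. Cells then diluted tenfold in saline and counted by Coulter counter with dilution correction. Controls held buffer/saline/DMSO at matching dilutions. GI50 derived from log concentration-percent growth inhibition curves.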

[9] = Growth inhibition of human MOLT4 cells after 48 hrs by coulter counting analysis; assay type: functional; details: MOLT-4, 48 h; summary of the method: as §1
[10] = Growth inhibition of human EKVX cells after 48 hrs by coulter counting analysis; assay type: functional; summary of the method: as §2
[11] = Growth inhibition of human HOP92 cells after 48 hrs by coulter counting analysis; assay type: functional; details: HOP-92, 48 h; summary of the method: as §2
NCI-H460 = experiment: Growth inhibition of human NCI-H460 cells after 48 hrs by coulter counting analysis; assay type: functional; details: NCI-H460, 48 h; summary of the method: as §1
KM12 = experiment: Growth inhibition of human KM12 cells after 48 hrs by coulter counting analysis; assay type: functional; details: KM12, 48 h; summary of the method: as §2
SW-620 = experiment: Growth inhibition of human SW620 cells after 48 hrs by coulter counting analysis; assay type: functional; details: SW-620, 48 h; summary of the method: as §1
SF-268 = experiment: Growth inhibition of human SF268 cells after 48 hrs by coulter counting analysis; assay type: functional; details: SF-268, 48 h; summary of the method: as §1
SNB-19 = experiment: Growth inhibition of human SNB19 cells after 48 hrs by coulter counting analysis; assay type: functional; details: SNB-19, 48 h; summary of the method: as §1
U-251 = experiment: Growth inhibition of human U251 cells after 48 hrs by coulter counting analysis; assay type: functional; details: U-251, 48 h
Summary of the method: (§3)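 NCI five-dose screen, 0.01-100 µM, from DMSO stocks diluted in buffer saline (final DMSO <1%). Cells grown in RPMI 1640 + 10% FBS, seeded at 6×10^4 cells/ml, in duplicate wells. Exposure 48 h at 37 °C, 5% CO2. Cells diluted 10-fold in saline and counted by Coulter counter. GI50 derived from log concentration–percent growth inhibition curves. Controls carried matching PBS/saline/DMSO.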

Malme-3M = experiment: Growth inhibition of human MALME-3M cells after 48 hrs by coulter counting analysis; assay type: functional; summary of the method: as §2
M14 = experiment: Growth inhibition of human M14 cells after 48 hrs by coulter counting analysis; assay type: functional; details: M14, 48 h; summary of the method: as §2
SK-MEL-2 = experiment: Growth inhibition of human SK-MEL-2 cells after 48 hrs by coulter counting analysis; assay type: functional; details: SK-MEL-2, 48 h; summary of the method: as §1
[12] = Growth inhibition of human UACC62 cells after 48 hrs by coulter counting analysis; assay type: functional; details: UACC-62, 48 h; summary of the method: as §3
[13] = Growth inhibition of human Hs 578T cells after 48 hrs by coulter counting analysis; assay type: functional; summary of the method: as §2
[14] = Growth inhibition of human BT549 cells after 48 hrs by coulter counting analysis; assay type: functional; details: BT-549, 48 h; summary of the method: as §2
[15] = Growth inhibition of human LOXIMVI cells after 48 hrs by coulter counting analysis; assay type: functional; details: LOX IMVI; summary of the method: as §2
[16] = read-out: LC50 (the source's name)

Structure (SMILES) | GI50 [2] | GI50 [3] | GI50 [4] | GI50 (786-0) | GI50 (A498) | GI50 [5] | GI50 (SN12C) | GI50 (DU-145) | GI50 (MDA-MB-231) | inhibition [6] | GI50 (CCRF-CEM [8]) | GI50 (HL-60(TB)) | GI50 [9] | GI50 [11] | GI50 (NCI-H460) | GI50 (KM12) | GI50 (SW-620) | GI50 (SF-268) | GI50 (SNB-19) | GI50 (U-251) | other results
COc1c2occc2c(OC)c2c(=O)c(CN3CCOCC3)c(/C=C/c3ccc(N(C)C)cc3)oc12 | 2590 nM | 5150 nM | 2630 nM | 1930 nM | 2340 nM | 1810 nM | 2450 nM | 1670 nM | 2220 nM | 13% | 1170 nM | 1550 nM | 1580 nM | 240 nM | 2020 nM | 1730 nM | 2380 nM | 2220 nM | 1980 nM | 2490 nM | inhibition of growth at 10 µM (CCRF-CEM [1]): 95%; inhibition of growth at 10 µM [7]: 63%; inhibition of growth at 10 µM (MDA-MB-468): 70%; LC50 (HL-60(TB)): 9700 nM; GI50 [10]: 2240 nM; LC50 (lethal concentration, 50% net cell kill) (NCI-H460): 8480 nM; GI50 (Malme-3M): 2080 nM; CC50 (Malme-3M; [16]): 8650 nM; GI50 (M14): 2340 nM; GI50 (SK-MEL-2): 1390 nM; CC50 (SK-MEL-2; [16]): 5890 nM; GI50 [12]: 1860 nM; LC50 [12]: 7610 nM
COc1ccc(-c2cc(=O)c3c(OC)c4ccoc4c(/C=C/C=O)c3o2)cc1 | 11700 nM | 2830 nM | 2840 nM | 16800 nM | 17200 nM | 2150 nM | 2320 nM | 4530 nM | 4220 nM | 11% | 1090 nM | 2720 nM | 1840 nM | 16800 nM | 4700 nM | 12300 nM | 2300 nM | 4380 nM | 3160 nM | 2530 nM | GI50 [13]: 10400 nM; GI50 [14]: 2140 nM; GI50 [15]: 1080 nM; GI50 (Malme-3M): 3790 nM; GI50 (M14): 2240 nM; GI50 (SK-MEL-2): 9060 nM; GI50 [12]: 1770 nM
